Measurements as given in ChEMBL document CHEMBL5055648, “Design, synthesis, and biological evaluation of novel Bcr-AblT315I inhibitors incorporating amino acids as flexible linker” (Bioorg Med Chem, 2021).
The source made the active and inactive calls. The rule behind the calls is not given here.

Legend:
Bcr/Abl fusion protein [1] = molecular target: Bcr/Abl fusion protein (Homo sapiens, UniProt P00519); assay: Inhibition of wild type Bcr-Abl (unknown origin) incubated for 1 hr in presence of ATP by ADP-Glo kinase assay; format: protein assay
Bcr/Abl fusion protein [2] = molecular target: Bcr/Abl fusion protein (Homo sapiens, UniProt P00519, T315I); assay: Inhibition of wild type Bcr-Abl T315I mutant (unknown origin) incubated for 1 hr in presence of ATP by ADP-Glo kinase assay; format: protein assay
K562 [3] = assay: Antiproliferative activity against human K562 cells assessed as inhibition of cell proliferation incubated for 48 hrs by MTT assay; format: functional, cell-based; settings: K562, 48 h
In short: (§1)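 MTT growth assay. K562 and K562R (T315I) cells grown in RPMI 1640 with 10% FBS. Hek293 and EA.hy926 cells grown in DMEM with 10% FBS. About 2.5 × 10^3 exponential-phase cells per well, preincubated 12 h at 37 °C in 5% CO2. Serially diluted compounds added for 48 h, then MTT at 0.5 mg/mL final for 4 h. Formazan dissolved in DMSO, A490 read, IC50 calculated from inhibition ratios.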

K-562R [4] = assay: Antiproliferative activity against T315I mutant expressing human K-562R cells assessed as inhibition of cell proliferation incubated for 48 hrs by MTT assay; format: functional, cell-based; in short: as §1
HEK293 = assay: Cytotoxicity against human HEK293 cells assessed as cell growth inhibition incubated for 48 hrs by MTT assay; format: cell-based; settings: hek293, 48 h; in short: as §1
EA.hy 926 = assay: Cytotoxicity against human EA.hy926 cells assessed as cell growth inhibition incubated for 48 hrs by MTT assay; format: cell-based; settings: ea.hy 926, 48 h; in short: as §1
K562 [5] = assay: Induction of apoptosis in human K562 cells assessed as viable cells at 1 uM after 48 hrs by annexinV/FITC-propidium iodide staining based flow cytometry (reference value: 84.19 %); format: functional; settings: read-out: Activity
K562 [6] = assay: Induction of apoptosis in human K562 cells assessed as early apoptotic cells at 1 uM after 48 hrs by annexinV/FITC-propidium iodide staining based flow cytometry (reference value: 2.98 %); format: functional
K562 [7] = assay: Induction of apoptosis in human K562 cells assessed as late apoptotic cells at 1 uM after 48 hrs by annexinV/FITC-propidium iodide staining based flow cytometry (reference value: 12.60 %); format: functional
K562 [8] = assay: Induction of apoptosis in human K562 cells assessed as necrotic cells at 1 uM after 48 hrs by annexinV/FITC-propidium iodide staining based flow cytometry (reference value: 0.23 %); format: functional
K562 [9] = assay: Induction of apoptosis in human K562 cells assessed as viable cells at 10 uM after 48 hrs by annexinV/FITC-propidium iodide staining based flow cytometry (reference value: 84.19 %); format: functional; settings: read-out: Activity
K562 [10] = assay: Induction of apoptosis in human K562 cells assessed as early apoptotic cells at 10 uM after 48 hrs by annexinV/FITC-propidium iodide staining based flow cytometry (reference value: 2.98 %); format: functional
K562 [11] = assay: Induction of apoptosis in human K562 cells assessed as late apoptotic cells at 10 uM after 48 hrs by annexinV/FITC-propidium iodide staining based flow cytometry (reference value: 12.60 %); format: functional
K562 [12] = assay: Induction of apoptosis in human K562 cells assessed as necrotic cells at 10 uM after 48 hrs by annexinV/FITC-propidium iodide staining based flow cytometry (reference value: 0.23 %); format: functional
K562 [13] = assay: Induction of apoptosis in human K562 cells assessed as viable cells at 20 uM after 48 hrs by annexinV/FITC-propidium iodide staining based flow cytometry (reference value: 84.19 %); format: functional; settings: read-out: Activity
K562 [14] = assay: Induction of apoptosis in human K562 cells assessed as early apoptotic cells at 20 uM after 48 hrs by annexinV/FITC-propidium iodide staining based flow cytometry (reference value: 2.98 %); format: functional
K562 [15] = assay: Induction of apoptosis in human K562 cells assessed as late apoptotic cells at 20 uM after 48 hrs by annexinV/FITC-propidium iodide staining based flow cytometry (reference value: 12.60 %); format: functional
K562 [16] = assay: Induction of apoptosis in human K562 cells assessed as necrotic cells at 20 uM after 48 hrs by annexinV/FITC-propidium iodide staining based flow cytometry (reference value: 0.23 %); format: functional
[17] = molecular target: T1, Bcr/Abl fusion protein (Homo sapiens) (UniProt P00519+P11274); assay: Inhibition of Bcr-Abl in human K562 cells assessed as decrease in tyrosine phosphorylation measured after 48 hrs by Western blot analysis; format: cell-based; settings: dose 1-15 µM
In short: (§2)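 Western blot. K562 cells treated 48 h with DMSO vehicle or compound at 1, 5, 10 or 15 µM. Lysates were normalized by BCA and equal protein run on SDS-PAGE, then transferred to PVDF and blocked in 5% milk/TBS-0.1% Tween-20. Probed overnight at 4 °C with p-Bcr-Abl and GAPDH antibodies, then with HRP secondaries for 2 h at room temperature. Read-out was p-Bcr-Abl/GAPDH ratio.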

[18] = molecular target: T1, Bcr/Abl fusion protein (Homo sapiens); assay: Inhibition of Bcr-Abl phosphorylation in human K562 cells at 10 uM measured after 48 hrs by Western blot analysis; format: cell-based; in short: as §2
K-562R [19] = assay: Antiproliferative activity against T315I mutant expressing human K-562R cells assessed as inhibition of cell proliferation at 100 uM incubated for 48 hrs by MTT assay relative to control; format: functional; in short: as §1

IC50 (Bcr/Abl fusion protein [1]) | IC50 (Bcr/Abl fusion protein [2]) | IC50 (K562 [3]) | SMILES | also measured
0.49 µM | 24.6 µM | 8.71 µM | CC(=O)Nc1ccc(-c2cccc(C(=O)N[C@H]3CN[C@@H](C(=O)Nc4ccc(Cl)c(C(F)(F)F)c4)C3)c2)cn1 | –
0.041 µM | 0.53 µM | 7.45 µM | C[C@H](NC(=O)c1ccc(-c2ccc(NC(=O)C(C)(C)C)nc2)cc1)C(=O)Nc1ccc(Cl)c(C(F)(F)F)c1 | IC50 (K-562R [4]): 9.1 µM; Activity (HEK293): Non-Toxic; Activity (EA.hy 926): Non-Toxic; viability at 1 µM (K562 [5]): 74.5%; Activity (K562 [6]): 3.39%; Activity (K562 [7]): 21.11%; Activity (K562 [8]): 0.98%; viability at 10 µM (K562 [9]): 36.5%; Activity (K562 [10]): 10.03%; Activity (K562 [11]): 48.96%; Activity (K562 [12]): 4.57%; viability at 20 µM (K562 [13]): 35.9%; Activity (K562 [14]): 11.48%; Activity (K562 [15]): 50.94%; Activity (K562 [16]): 1.65%; inhibition [17]: Dose-dependent effect; inhibition [18]: Active
0.29 µM | 86 µM | 29.9 µM | CCN(CC)C(=O)c1cncc(-c2cccc(C(=O)N[C@@H](C)C(=O)Nc3ccc(Cl)c(C(F)(F)F)c3)c2)c1 | –
– | – | – | Cc1ccc(C(=O)Nc2ccc(CN3CCN(C)CC3)c(C(F)(F)F)c2)cc1C#Cc1cnc2cccnn12 [PONATINIB] | IC50 (K-562R [4]): 0.093 µM
4.4 µM | 86.8 µM | 8.09 µM | C[C@H](NC(=O)c1cccc(-c2ccc(N)nc2)c1)C(=O)Nc1ccc(Cl)c(C(F)(F)F)c1 | –
2.64 µM | 50.3 µM | 11.6 µM | CC(C)(C)C(=O)Nc1ccc(-c2ccc(C(=O)N[C@H]3CN[C@@H](C(=O)Nc4ccc(Cl)c(C(F)(F)F)c4)C3)cc2)cn1 | –
12 µM | 103 µM | 20 µM | Nc1ccc(-c2cccc(C(=O)N[C@H]3CN[C@@H](C(=O)Nc4ccc(Cl)c(C(F)(F)F)c4)C3)c2)cn1 | –
3.75 µM | 42.7 µM | 24.9 µM | CCN(CC)C(=O)c1cncc(-c2cccc(C(=O)N[C@H]3CN[C@@H](C(=O)Nc4ccc(Cl)c(C(F)(F)F)c4)C3)c2)c1 | –
2.41 µM | 21.7 µM | 19.8 µM | CN(C)CCNC(=O)c1cncc(-c2cccc(C(=O)N[C@H]3CN[C@@H](C(=O)Nc4ccc(Cl)c(C(F)(F)F)c4)C3)c2)c1 | –
0.011 µM | 59.9 µM | 20.2 µM | CCN(CC)C(=O)c1cncc(-c2ccc(C(=O)N[C@@H](C)C(=O)Nc3ccc(Cl)c(C(F)(F)F)c3)cc2)c1 | –
61.2 µM | 39 µM | 65.3 µM | O=C(NC1CC1)c1cncc(-c2ccc(C(=O)N[C@H]3CN[C@@H](C(=O)Nc4ccc(Cl)c(C(F)(F)F)c4)C3)cc2)c1 | –
9.18 µM | 14.1 µM | 9.13 µM | Nc1ccc(-c2ccc(C(=O)N[C@H]3CN[C@@H](C(=O)Nc4ccc(Cl)c(C(F)(F)F)c4)C3)cc2)cn1 | –
6.62 µM | 2.28 µM | 4.65 µM | C[C@H](NC(=O)c1ccc(-c2cncc(C(=O)NCCN(C)C)c2)cc1)C(=O)Nc1ccc(Cl)c(C(F)(F)F)c1 | –
4.48 µM | 244 µM | 18.4 µM | C[C@H](NC(=O)c1cccc(-c2ccc(NC(=O)C(C)(C)C)nc2)c1)C(=O)Nc1ccc(Cl)c(C(F)(F)F)c1 | –
6.48 µM | 16.2 µM | 24.6 µM | CS(=O)(=O)Nc1ccc(-c2cccc(C(=O)N[C@H]3CN[C@@H](C(=O)Nc4ccc(Cl)c(C(F)(F)F)c4)C3)c2)cn1 | –
16 µM | 26.6 µM | 27.3 µM | O=C(NC1CC1)c1cncc(-c2cccc(C(=O)N[C@H]3CN[C@@H](C(=O)Nc4ccc(Cl)c(C(F)(F)F)c4)C3)c2)c1 | –
0.15 µM | 36.9 µM | 45 µM | CS(=O)(=O)Nc1ccc(-c2ccc(C(=O)N[C@H]3CN[C@@H](C(=O)Nc4ccc(Cl)c(C(F)(F)F)c4)C3)cc2)cn1 | –
– | – | – | Cc1ccc(NC(=O)c2ccc(CN3CCN(C)CC3)cc2)cc1Nc1nccc(-c2cccnc2)n1 [IMATINIB] | inhibition at 100 µM (K-562R [19]): 45%
0.77 µM | 7.51 µM | 5.95 µM | C[C@H](NC(=O)c1ccc(-c2ccc(N)nc2)cc1)C(=O)Nc1ccc(Cl)c(C(F)(F)F)c1 | –
4.23 µM | 22.1 µM | 4.56 µM | CN(C)CCNC(=O)c1cncc(-c2ccc(C(=O)N[C@H]3CN[C@@H](C(=O)Nc4ccc(Cl)c(C(F)(F)F)c4)C3)cc2)c1 | –
7.4 µM | 50.5 µM | 55.5 µM | CCN(CC)C(=O)c1cncc(-c2ccc(C(=O)N[C@H]3CN[C@@H](C(=O)Nc4ccc(Cl)c(C(F)(F)F)c4)C3)cc2)c1 | –
3.34 µM | 129 µM | 4.66 µM | C[C@H](NC(=O)c1cccc(-c2ccc(NS(C)(=O)=O)nc2)c1)C(=O)Nc1ccc(Cl)c(C(F)(F)F)c1 | –
0.2 µM | 22.4 µM | 107 µM | CC(=O)Nc1ccc(-c2ccc(C(=O)N[C@@H](C)C(=O)Nc3ccc(Cl)c(C(F)(F)F)c3)cc2)cn1 | –
1.46 µM | 7.83 µM | 15.1 µM | C[C@H](NC(=O)c1cccc(-c2cncc(C(=O)NC3CC3)c2)c1)C(=O)Nc1ccc(Cl)c(C(F)(F)F)c1 | –
0.64 µM | 2.41 µM | 7.92 µM | C[C@H](NC(=O)c1cccc(-c2cncc(C(=O)NCCN(C)C)c2)c1)C(=O)Nc1ccc(Cl)c(C(F)(F)F)c1 | –
34.5 µM | 13 µM | 22.8 µM | CC(=O)Nc1ccc(-c2ccc(C(=O)N[C@H]3CN[C@@H](C(=O)Nc4ccc(Cl)c(C(F)(F)F)c4)C3)cc2)cn1 | –
3.77 µM | 9.95 µM | 7.24 µM | C[C@H](NC(=O)c1ccc(-c2ccc(NS(C)(=O)=O)nc2)cc1)C(=O)Nc1ccc(Cl)c(C(F)(F)F)c1 | –
4.63 µM | 147 µM | 28 µM | CC(C)(C)C(=O)Nc1ccc(-c2cccc(C(=O)N[C@H]3CN[C@@H](C(=O)Nc4ccc(Cl)c(C(F)(F)F)c4)C3)c2)cn1 | –
9.38 µM | 4.99 µM | 396 µM | C[C@H](NC(=O)c1ccc(-c2cncc(C(=O)NC3CC3)c2)cc1)C(=O)Nc1ccc(Cl)c(C(F)(F)F)c1 | –
0.6 µM | 38.6 µM | 42.8 µM | CC(=O)Nc1ccc(-c2cccc(C(=O)N[C@@H](C)C(=O)Nc3ccc(Cl)c(C(F)(F)F)c3)c2)cn1 | –
